Results from ChEMBL document CHEMBL1128300, “Synthesis and in vivo evaluation of prodrugs of 9-[2-(phosphonomethoxy)ethoxy]adenine” (J Med Chem, 1995).

Key:
Mus musculus [1] = assay: % bioavailability in mice after oral administration of prodrug; format: ADME, organism-based; details: in vivo
How it was run: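 Female BALB/c mice, fasted 16 h, single oral gavage 0.2 mmol/kg in 1% carboxymethyl cellulose plus 1% Tween 80 in water. Blood from three mice per time point pooled, ethanol-deproteinized, analysed by reversed-phase C18 HPLC (ion-pair phosphate buffer pH 2.6 / methanol gradient). Bioavailability as oral AUC of released parent phosphonate expressed as percent of intravenous AUC of its sodium salt.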

Mus musculus [2] = assay: Concentration of the 9-[2-(Phosphonomethoxy)ethoxy]adenine in the blood following oral administration in mice; format: ADME, organism-based; set-up: unit not given here; details: in vivo
How it was run: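 Single 0.2 mmol/kg oral gavage dose to female BALB/c mice fasted 16 h, vehicle 1% carboxymethyl cellulose plus 1% Tween 80 in water. At each time point blood from three mice pooled, deproteinized with ice-cold ethanol at -20 °C, and parent phosphonate quantified by C18 HPLC with a gradient from pH 2.6 phosphate ion-pair buffer to 80% methanol.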

[3] = test system: Human immunodeficiency virus 1; assay: Inhibitory activity against HIV-1, in peripheral blood lymphocytes
[4] = test system: Simian immunodeficiency virus; assay: Inhibitory activity against Simian immunodeficiency virus.; format: functional, organism-based
[5] = test system: Human immunodeficiency virus 2; assay: Inhibitory activity against HIV-2, in peripheral blood lymphocytes
[6] = test system: Feline immunodeficiency virus; assay: Inhibitory activity against Feline immunodeficiency virus.; format: functional, organism-based

Row | Compound | F% (Mus musculus [1]) | AUC (Mus musculus [2]) | other results
1 | CC(=O)Oc1ccccc1OP(=O)(COCCOn1cnc2c(N)ncnc21)Oc1ccccc1OC(C)=O | 10% | 5 | –
2 | COc1ccc(OP(=O)(COCCOn2cnc3c(N)ncnc32)Oc2ccc(OC)cc2)cc1 | 10% | 5 | –
3 | Nc1ncnc2c1ncn2OCCOCP(=O)(Oc1ccc(Br)cc1)Oc1ccc(Br)cc1 | 6% | 3 | –
4 | Nc1ncnc2c1ncn2OCCOCP(=O)(Oc1ccccc1)Oc1ccccc1 | 26% | 13 | –
5 | Cc1ccccc1OP(=O)(COCCOn1cnc2c(N)ncnc21)Oc1ccccc1C | 22% | 11 | –
6 | CC(=O)OCc1ccc(OP(=O)(COCCOn2cnc3c(N)ncnc32)Oc2ccc(COC(C)=O)cc2)cc1 | 0% | 0 | –
7 | Nc1ncnc2c1ncn2OCCOCP(=O)(O)O | – | – | IC50 [3]: 200 nM; IC50 [4]: 3000 nM; IC50 [5]: 300 nM; IC50 [6]: 1700 nM
8 | CC(C)(C)OC(=O)c1ccc(OP(=O)(COCCOn2cnc3c(N)ncnc32)Oc2ccc(C(=O)OC(C)(C)C)cc2)cc1 | 0% | 0 | –
9 | Nc1ncnc2c1ncn2OCCOCP(=O)(OCc1ccc(Br)cc1)OCc1ccc(Br)cc1 | 2% | 1 | –
10 | CC(=O)Oc1ccc(COP(=O)(COCCOn2cnc3c(N)ncnc32)OCc2ccc(OC(C)=O)cc2)cc1 | 8% | 4 | –
11 | Nc1ncnc2c1ncn2OCCOCP(=O)(OCc1ccccc1)OCc1ccccc1 | 4% | 2 | –
12 | CC(C)C(=O)Oc1ccc(COP(=O)(COCCOn2cnc3c(N)ncnc32)OCc2ccc(OC(=O)C(C)C)cc2)cc1 | 1% | 0.5 | –
13 | CC(C)OP(=O)(COCCOn1cnc2c(N)ncnc21)OCC(=O)OC(C)(C)C (stereo unspecified) | 0% | 0 | –
14 | CCOP(=O)(COCCOn1cnc2c(N)ncnc21)OCC | 8% | 4 | –
15 | CC(=O)Oc1ccc(OP(=O)(COCCOn2cnc3c(N)ncnc32)Oc2ccc(OC(C)=O)cc2)cc1 | 8% | 4 | –
16 | Nc1ncnc2c1ncn2OCCOCP(=O)(OCc1ccc(Cl)cc1)OCc1ccc(Cl)cc1 | 8% | 4 | –
17 | Cl.Nc1ncnc2c1ncn2OCCOCP(=O)(Oc1ccccc1)Oc1ccccc1 | 50% | 25 | –

Now from value to molecule, other results behind:

Row | F% (Mus musculus [1]) | AUC (Mus musculus [2]) | Compound | other results
18 | 8% | 4 | Nc1ncnc2c1ncn2OCCOCP(=O)(OCCBr)OCCBr | –
19 | 6% | 3 | Nc1ncnc2c1ncn2OCCOCP(=O)(OCC(Cl)Cl)OCC(Cl)Cl | –
20 | 0% | 0 | CCOCCOP(=O)(COCCOn1cnc2c(N)ncnc21)OCCOCC | –
21 | 0% | 0 | COP(=O)(COCCOn1cnc2c(N)ncnc21)OC | –
22 | 30% | 15 | CC(C)(C)C(=O)OCOP(=O)(COCCOn1cnc2c(N)ncnc21)OCOC(=O)C(C)(C)C | –
23 | 0% | 0 | CC(C)(CCl)C(=O)OCOP(=O)(COCCOn1cnc2c(N)ncnc21)OCOC(=O)C(C)(C)CCl | –
24 | 0% | 0 | CCCCOP(=O)(COCCOn1cnc2c(N)ncnc21)OCCCC | –
25 | 24% | 12 | CC(OC(=O)C(C)C)OP(=O)(COCCOn1cnc2c(N)ncnc21)OC(C)OC(=O)C(C)C (stereo unspecified) | –
26 | 74% | 37 | CC(OC(=O)C(C)(C)C)OP(=O)(COCCOn1cnc2c(N)ncnc21)OC(C)OC(=O)C(C)(C)C (stereo unspecified) | –
27 | 10% | 5 | CC(C)OP(=O)(COCCOn1cnc2c(N)ncnc21)OC(C)C | –
